Published values collected from several papers.
Compare with care: the assays were run in different laboratories.
BMPR2: Bone morphogenetic protein receptor type-2 (BMPR2, Homo sapiens, UniProt Q13873)
Stromelysin-2: Stromelysin-2 (Homo sapiens, UniProt P09238)
PSMB6: Proteasome subunit beta type-6 (PSMB6, Homo sapiens, UniProt P28072)
PRKAA2: 5'-AMP-activated protein kinase catalytic subunit alpha-2 (PRKAA2, Homo sapiens, UniProt P54646)
SRC: Proto-oncogene tyrosine-protein kinase Src (SRC, Homo sapiens, UniProt P12931)

| SMILES | target | test | conditions | endpoint | value |
| --- | --- | --- | --- | --- | --- |
| C=CCn1c2cc(OC(=O)CCCCN3CCN(Cc4cccc(Cl)c4)CC3)ccc2c2ccnc(C)c21 | Acetylcholinesterase (ACHE, Homo sapiens, UniProt P22303) | enzyme activity, inhibitor, Ellman | 1 µM | inhibition | 48.1% |
| CCOC(=O)c1ccc(OC(=O)CCCCCNC(=N)N)cc1 | Dipeptidyl peptidase 4 (DPP4, Homo sapiens, UniProt P27487) | enzyme activity, inhibitor | 10 µM | inhibition | 21% |
| Cn1cc(-c2cccc(N3CCc4c(sc5c4CC(C)(C)C5)C3=O)c2CO)cc(Nc2ccncn2)c1=O | Cyclin-dependent kinase 9, with cyclin K (CDK9, Homo sapiens, UniProt P50750) | enzyme activity, inhibitor | 1 µM | inhibition | 11% |
| Cc1nn(C)cc1-c1nc2c(N3CCN(Cc4ccc(Cl)cc4)CC3)c(Cl)cnc2[nH]1 | BMPR2 | binding, competition with immobilised ligand | 1 µM | remaining binding | 100% |
| CN(C)C(=O)COC(=O)Cc1ccc(OC(=O)c2ccc(NC(=N)N)cc2)cc1 | Stromelysin-2 | enzyme activity, inhibitor | 10 µM | inhibition | 29% |
| Cc1cc(-c2nsc(=O)o2)c(S(C)(=O)=O)s1 | PSMB6 | enzyme activity, inhibitor | – | kinact/KI | 1.4 M⁻¹ s⁻¹ |
| N#C[C@@H]1CC(F)(F)CN1C(=O)CNC(=O)c1ccnc2ccccc12 | Prolyl endopeptidase FAP (FAP, Homo sapiens, UniProt Q12884) | enzyme activity, inhibitor | 10 nM | inhibition | 35% |
| Nc1ncc(-c2nc(N3CCOCC3)nc(N3CCOCC3)n2)c(C(F)F)n1 | PRKAA2 | cell-free assay, competition with immobilised ligand | 10 µM | remaining binding | 91% |
| Cn1cc(-c2cc(F)cc(N3CCn4c(cc5c4CCCC5)C3=O)c2CO)cc(Nc2ccc(N3CCN(C4COC4)CC3)cn2)c1=O | PRKAA2 | enzyme activity, inhibitor | 0.1 µM | inhibition | 14% |
| N=C(N)c1ccc2cc(OC(=O)c3ccc(N=C(N)N)cc3)ccc2c1 | Stromelysin-2 | enzyme activity, inhibitor | 10 µM | inhibition | 0% |
| COc1ncccc1-c1cnn2ccc(N3CCN(C(=O)OC(C)C)CC3)nc12 | BMPR2 | binding, competition with immobilised ligand | 1 µM | remaining binding | 72% |
| COc1cc(Br)cc(Br)c1Oc1cc(Br)cc(Br)c1O | Sulfotransferase 1E1 (SULT1E1, Homo sapiens, UniProt P49888) | enzyme activity, substrate | – | Km | 1.09 µM |
| C#Cc1n[nH]c2c(-c3cn([C@@H](C)c4ccccc4)c(=O)[nH]c3=O)cc(F)cc12 | SRC | enzyme activity, inhibitor | 0.1 µM | inhibition | 8.4% |
| COc1ccc(S(=O)(=O)N(CC(=O)NO)CC(C)C)cc1 | Stromelysin-2 | enzyme activity, inhibitor | 1 µM | inhibition | 63% |
| C#Cc1n[nH]c2c(-c3cn([C@@H](C)c4ccccn4)c(=O)[nH]c3=O)cc(F)cc12 | SRC | enzyme activity, inhibitor | 0.1 µM | inhibition | 12.9% |
| CSc1sc(C)cc1-c1nsc(=O)o1 | PSMB6 | enzyme activity, inhibitor | – | kinact/KI | 0.03 M⁻¹ s⁻¹ |
